Source: paper PMC3835248 (Journal of the American Heart Association: Cardiovascular …, 2013)
“Also recorded” adds a separate entry of the source.

What was measured:
IκBα = test: Half-life of endogenous IκBα in Jurkat T cells; format: cell-based, human; details: 1 μmol/L 30 minutes before cycloheximide, PMA/Iono-stimulated Jurkat
Outline: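 Jurkat T cells given cycloheximide 10 μg/mL. 30 min later, left unstimulated or given PMA 5 nmol/L plus ionomycin 2 μmol/L. Parallel samples had epoxomicin 1 μmol/L 30 min before cycloheximide. Cells sampled at […]; two-step hypotonic NP-40/0.45 mol/L NaCl lysates. Infrared quantitative immunoblot; signal normalised to β-actin, expressed as % of t0; mean±SD of ≥3 experiments.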

importins α = test: Competition of biotinylated peptides with native auto-inhibitory regions; format: binding, human; details: biotinylated peptide, Jurkat lysate, pull-down
Outline: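 Biotinylated peptides of importin α1, α3, α4, α5 and α7 auto-inhibitory regions, with biotinylated NLS and mutant NLS peptides, each added separately to whole-cell lysate of Jurkat T cells. Per pull-down protocol: 10 nmols peptide, lysate 1.5 mg/mL total protein, overnight. Complexes captured on streptavidin beads; importins detected by immunoblot.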

GST-tagged Imp α1 ΔIBB = test: Bio-Layer Interferometry; format: binding, human
Outline: (§1)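 Human importin α1 or α5 lacking the importin-β-binding domain (aa 1-100), GST-tagged, expressed in E. coli BL21(DE3)-RIL as inclusion bodies. Refolded, GST-affinity purified and dialysed into pH 7.0 "intracellular" buffer. Biotinylated peptide (5 nmol/L) loaded on streptavidin biosensors, 10 min, 37°C. Protein at 50–200 nmol/L, 30°C, with GST alone as control. Association 15 min, dissociation 15 min; curves fitted 1:1 or 2:1; 3 independent experiments.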

GST-tagged Imp α5 ΔIBB = GST-tagged Imp α5 ΔIBB (Homo sapiens, UniProt P52294); test: Bio-Layer Interferometry; format: binding
Outline: as §1

Imp α4 [1] = test: Importin binding; design: species or system human; details: Jurkat T cell lysate compared to HeLa S3 and EA.hy926
Outline: (§2)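 Biotinylated peptides (N-terminal biotin, 5-Gly spacer), 10 nmols, incubated overnight with whole-cell lysates of unstimulated Jurkat, HeLa S3 or EA.hy926 cells (Jurkat at 1.5 mg/mL total protein). Captured on streptavidin beads; immunoblotted for importins α1, α3, α4, α5, α7, β1, with GAPDH as nonspecific control. Binding strength judged from pulled-down versus lysate amount, alongside GAPDH-normalised importin abundance per cell type.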

Imp α1 [2] = test: Importin binding; design: species or system human
Outline: as §2

Imp α5 [3] = test: Importin binding; design: species or system human
Outline: as §2

Imp α4 [4] = test: Competition binding assay, Imp α4; design: species or system human; details: free N50 0-300 μmol/L, Jurkat lysate 1.5 mg/mL
Outline: (§3)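 Unlabelled N50 (0, 10, 30, 100, 300 μmol/L) incubated overnight at 4°C with unstimulated Jurkat lysate at 1.5, 0.3 or 0.05 mg/mL total protein. Unbound importins then pulled down with biotinylated N50 on streptavidin beads and quantified by immunoblot. Bead-bound signal without competitor set to 100%; percentage remaining per concentration, mean±SD of 3 independent experiments.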

Imp α7 = test: Importin binding; design: species or system human; details: biotinylated peptide, whole cell lysates, SA-bead pull-down, immunoblot
Outline: as §2

Imp α1 [5] = test: Competition binding assay, Imp α1; design: species or system human; details: free N50 0-300 μmol/L, Jurkat lysate 1.5 mg/mL
Outline: as §3

Imp α5 [6] = test: Competition binding assay, Imp α5; design: species or system human; details: free N50 0-300 μmol/L, Jurkat lysate
Outline: as §3

Imp α3 = test: Importin binding; design: species or system human; details: HeLa S3 lysate compared to other cell types
Outline: as §2

Sequence of GST-tagged Imp α5 ΔIBB (P52294 101-538 limits assumed, stated change not applied): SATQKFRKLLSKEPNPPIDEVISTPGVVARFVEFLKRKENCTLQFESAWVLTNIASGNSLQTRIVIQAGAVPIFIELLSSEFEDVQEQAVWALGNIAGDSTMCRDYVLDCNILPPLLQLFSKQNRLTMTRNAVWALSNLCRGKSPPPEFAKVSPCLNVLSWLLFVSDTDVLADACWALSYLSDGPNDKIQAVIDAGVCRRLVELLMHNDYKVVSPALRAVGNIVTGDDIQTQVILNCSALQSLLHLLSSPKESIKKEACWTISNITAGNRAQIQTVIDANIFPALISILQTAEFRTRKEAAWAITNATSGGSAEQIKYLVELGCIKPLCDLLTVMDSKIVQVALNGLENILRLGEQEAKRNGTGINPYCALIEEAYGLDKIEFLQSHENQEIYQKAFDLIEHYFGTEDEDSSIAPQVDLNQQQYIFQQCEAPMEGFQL

Compound: CC[C@H](C)[C@H](NC(=O)[C@H]([C@@H](C)CC)N(C)C(C)=O)C(=O)N[C@H](C(=O)N[C@@H](CC(C)C)C(=O)[C@@]1(C)CO1)[C@@H](C)O [epoxomicin]
- effect on turnover of IκBα (IκBα): drastically slowed turnover

Compound: IQLRKQKREQQLFKRRNVELI [AR7]
- competition with native ARs of importins α (importins α): successfully competed with native ARs of all importins α, including its own

Compound: VQRDEQKLMP [N50M]
- BLI response with Imp α1 (GST-tagged Imp α1 ΔIBB; biotinylated peptide immobilized, Imp α1 ΔIBB 200 nmol/L): at the background level
- BLI response with Imp α5 (GST-tagged Imp α5 ΔIBB; biotinylated peptide immobilized, Imp α5 ΔIBB 200 nmol/L): at the background level

Compound: VQRKRQKLMP [N50]
- competition with native ARs of importins α (importins α): successfully competes
- relative strength of interaction with Imp α4 (Imp α4 [1]): stronger
- relative strength of interaction with Imp α1 (Imp α1 [2]; EA.hy926 lysate compared to Jurkat T cells): weaker
- relative strength of interaction with Imp α1 (Imp α1 [2]; HeLa S3 lysate compared to Jurkat T cells): weaker
- relative strength of interaction with Imp α5 (Imp α5 [3]; all 3 cell types (Jurkat, HeLa S3, EA.hy926)): similarly strong in all 3 cell types
- relative amount of Imp α5 bound to biotinylated N50 (Imp α5 [3]; compared with any of the other detected proteins): strikingly higher than any of the other detected proteins
- inhibition of Imp α4 binding to immobilized N50, in words (Imp α4 [4]): slightly inhibited; also recorded: do not substantially inhibit binding
- binding to Imp α1, in words (GST-tagged Imp α1 ΔIBB; BLI): not Imp α1; also recorded: nonspecific; also recorded: low affinity
- interaction with Imp α7 (Imp α7): inability to detect any interactions; also recorded: inaccessible to this peptide
- inhibition of Imp α1 binding to immobilized N50, in words (Imp α1 [5]): slightly inhibited; also recorded: do not substantially inhibit binding
- inhibition of Imp α5 binding to immobilized N50, in words (Imp α5 [6]): tightly controlled by unlabeled peptide in all lysate total protein concentrations; also recorded: concentration dependent
- relative strength of interaction with Imp α3 (Imp α3): stronger
- binding to Imp α5, in words (GST-tagged Imp α5 ΔIBB; BLI): specific, high‐affinity binding; also recorded: preferential and specific binding
- maximum response with Imp α5 relative to maximum response with Imp α1 (GST-tagged Imp α5 ΔIBB; BLI, normalized by subtracting GST): more than 20 fold
